Experimental data reported in ChEMBL document CHEMBL1641482, “Synthetic analogs of daidzein, having more potent osteoblast stimulating effect” (2011).
Calls of active or inactive are those of the source. The rule behind the calls is not given here.

How the values were obtained:
Rattus norvegicus [1] = test: Estrogenic activity in ovariectomized Sprague-Dawley rat assessed as effect on uterine weight at 3 mg/kg, po qd for 3 days (reference value: 35.0 +/- 0.6); type: functional
Rattus norvegicus [2] = test: Antiestrogenic activity in ovariectomized Sprague-Dawley rat assessed as inhibition of 17beta estradiol-induced increase in uterine weight at 3 mg/kg, po qd for 3 days; type: functional
Osteoblast [3] = test: Induction of osteogenesis in Sprague-Dawley rat calvarial osteoblasts assessed as increase in osteoblast differentiation-associated ALP level at 1 uM after 48 hrs; type: functional, cell-based
Rattus norvegicus [4] = test: Estrogenic activity in ovariectomized Sprague-Dawley rat assessed as effect on uterine weight at 10 mg/kg, po qd for 3 days (reference value: 35.0 +/- 0.6); type: functional
Rattus norvegicus [5] = test: Antiestrogenic activity in ovariectomized Sprague-Dawley rat assessed as inhibition of 17beta estradiol-induced increase in uterine weight at 10 mg/kg, po qd for 3 days; type: functional
Osteoblast [6] = test: Induction of mineralization in Sprague-Dawley rat calvarial osteoblasts assessed as increase of mineralized nodules formation at 10 nM after 7 days by alizarin red staining; type: functional, cell-based
Procedure, shortened: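 Primary rat calvarial osteoblasts were seeded at 2 × 10³ cells per well and exposed to 10.0 nM compound for seven days. Cells were fixed and stained with alizarin red-S, and the dye was extracted and measured colorimetrically by OD. Data are mean SD, n = 4, versus vehicle.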

Osteoblast [7] = test: Ratio of compound to daidzein for induction of osteogenesis in Sprague-Dawley rat calvarial osteoblasts; type: functional
Osteoblast [8] = test: Induction of osteogenesis in Sprague-Dawley rat calvarial osteoblasts assessed as increase in osteoblast differentiation-associated ALP level at 1 pM after 48 hrs; type: functional, cell-based
Procedure, shortened: (§1)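 Primary rat calvarial osteoblasts were seeded at 2 × 10³ cells per well and exposed to compounds from 1.0 pM to 10.0 nM for 48 h. Daidzein served as the positive control. ALP activity was read spectrophotometrically at 405 nm. Data are mean SD, n = 6, compared with vehicle-treated cells.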

Bone marrow cell = test: Induction of mineralization in rat bone marrow cell assessed as increase of mineralized nodules formation at 10 nM after 18 days by alizarin red staining
Osteoblast [9] = test: Induction of osteogenesis in Sprague-Dawley rat calvarial osteoblasts assessed as increase in osteoblast differentiation-associated ALP level at 1 pM to 10 nM after 48 hrs; type: functional, cell-based; procedure, shortened: as §1
Osteoblast [10] = test: Induction of BMP-2 mRNA expression in Sprague-Dawley rat calvarial osteoblasts at 10 nM after 24 hrs by RT-PCR analysis relative to control; type: functional
Procedure, shortened: (§2)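 Osteoblasts were cultured with or without 10 nM compound for 24 h. Osteocalcin and BMP-2 transcripts were quantified by real-time RT-PCR (qPCR) against vehicle control. Data are mean SEM, n = 4.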

Osteoblast [11] = test: Induction of osteocalcin mRNA expression in Sprague-Dawley rat calvarial osteoblasts at 10 nM after 24 hrs by RT-PCR analysis relative to control; type: functional; procedure, shortened: as §2
Rattus norvegicus [12] = test: Estrogenic activity in ovariectomized Sprague-Dawley rat assessed as effect on uterine weight at 0.01 mg/kg, po qd for 3 days (reference value: 35.0 +/- 0.6); type: functional

Row | SMILES | Activity (Rattus norvegicus [1]) [mg] | Activity (Rattus norvegicus [2]) [mg] | Activity (Osteoblast [3]) | Activity (Rattus norvegicus [4]) [mg] | Activity (Rattus norvegicus [5]) [mg] | Activity (Osteoblast [6]) | Ratio (Osteoblast [7]) | Activity (Osteoblast [8]) | Activity (Bone marrow cell) | Activity (Osteoblast [9]) | fold change (FC) (Osteoblast [10]) | fold change (FC) (Osteoblast [11]) | Activity (Rattus norvegicus [12]) [mg]
1 | O=C(c1ccc(OCCN2CCCCC2)cc1)c1c(-c2ccc(O)cc2)sc2cc(O)ccc12 [RALOXIFENE] | 42.3 | 67 | – | – | – | – | – | – | – | – | – | – | –
2 | CCN(CC)CCOc1ccc2c(=O)c(-c3ccc(OC)cc3)coc2c1 | – | – | Active | 28 | 63 | Active | 100 | inactive | Active | Active | 6 | 10 | –
3 | C#C[C@]1(O)CC[C@H]2[C@@H]3CCc4cc(O)ccc4[C@H]3CC[C@@]21C [ETHINYL ESTRADIOL] | – | – | – | – | – | – | – | – | – | – | – | – | 82.3
4 | CCN(CC)CCOc1ccc(-c2coc3cc(OCCN(CC)CC)ccc3c2=O)cc1 | – | – | Active | 31.3 | 57.3 | Active | 100 | inactive | Active | Active | – | – | –
5 | COc1ccc2c(=O)c(-c3ccc(OCC(C)C)cc3)coc2c1 | – | – | Active | – | – | – | 100 | inactive | – | Active | – | – | –
6 | COc1ccc(-c2coc3cc(OCCN4CCCC4)ccc3c2=O)cc1 | – | – | Active | 31.3 | 59.3 | Active | 100 | inactive | – | Active | – | – | –
7 | COc1ccc2c(=O)c(-c3ccc(OCCBr)cc3)coc2c1 | – | – | Active | – | – | – | 100 | inactive | – | Active | – | – | –
